# Experimental data collected from several papers.
# Compare with care: the assays were run in different laboratories.
# Organism: Lodderomyces parapsilosis
# Effect on: microbial growth
# Method: broth dilution
Structure (SMILES),system,setting,MIC
C[C@@H]1[C@H](O)[C@@H](C)/C=C/C=C/C=C/C=C/C=C/C=C/C=C/[C@H](O[C@@H]2O[C@H](C)[C@@H](O)[C@H](N)[C@@H]2O)C[C@@H]2O[C@](O)(C[C@@H](O)C[C@@H](O)[C@H](O)CC[C@@H](O)C[C@@H](O)CC(=O)O[C@H]1C)C[C@H](O)[C@H]2C(=O)O,,,0.25 µg/mL
CN1CCN(CC(O)(Cn2cncn2)c2ccc(F)cc2F)CC1 (stereo not drawn),ATCC22019,48 h,0.975 µg/mL
OC(Cn1cncn1)(Cn1cncn1)c1ccc(F)cc1F,ATCC22019,48 h,50 µg/mL
C[C@@H]1[C@H](O)[C@@H](C)/C=C/C=C/C=C/C=C/C=C/C=C/C=C/[C@H](O[C@@H]2O[C@H](C)[C@@H](O)[C@H](N)[C@@H]2O)C[C@@H]2O[C@](O)(C[C@@H](O)C[C@@H](O)[C@H](O)CC[C@@H](O)C[C@@H](O)CC(=O)O[C@H]1C)C[C@H](O)[C@H]2C(=O)O,ATCC22019,,0.5 µg/mL
CCCCCN1CCN(CC(O)(Cn2cncn2)c2ccc(F)cc2F)CC1 (stereo not drawn),ATCC22019,48 h,15.6 µg/mL
O=C1/C(=C/c2cc(O)c(O)c(O)c2)Oc2ccccc21,,,8 µg/mL
OC(Cn1cncn1)(Cn1cncn1)c1ccc(F)cc1F,ATCC22019,,1 µg/mL
CCCCNS(=O)(=O)c1ccc(-c2ccc3oc(C(=O)c4cc(O)c(O)c(O)c4)cc3c2)cc1,,,8 to 16 µg/mL
CCCCCN1CCNCC1,ATCC22019,48 h,> 31.3 µg/mL
